Assay results published in ChEMBL document CHEMBL1144849, “Latrunculin A and its C-17-O-carbamates inhibit prostate tumor cell invasion and HIF-1 activation in breast tumor cells” (J Nat Prod, 2008).
Active and inactive are the calls of the source. No cut-off for these calls is given here.

Key:
[1] = biological target: T1, Hypoxia inducible factors; HIF-1-alpha, HIF-2-alpha (Homo sapiens, UniProt Q16665+Q99814); experiment: Inhibition of hypoxia-induced HIF1 activation in human T47D cells at 30 uM by cell based reporter gene assay
In short: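 Transfected T47D luciferase reporter assay. Compound-treated cells exposed to hypoxia (5% CO2/1% O2/94% N2), normoxia, or 10 μM 1,10-phenanthroline as hypoxia mimetic, then luciferase activity read. Constitutive pGL3 control reporter run alongside.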

T47D = experiment: Cell viability in human T47D cells at 30 uM by SRB method; type: functional
In short: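 T47D cells in DMEM/F12 with 10% FCS plated at 30,000/well and left overnight at 37 °C. Compound added, 30 min preincubation, then 16 h (or 48 h) treatment at 37 °C, hypoxic (1% O2) or normoxic.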

PC-3M [2] = experiment: Antimetastatic activity in human PC3M cells expressing calcitonin assessed as decreased cell disaggregation by spheroid disaggregation assay; type: functional, cell-based
In short: (§1)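 Spheroids grown from PC-3M-CT+ single-cell suspension (5×10^4/mL, serum-free RPMI 1640) on low-attachment plates rocked at 37 °C for 2 days, reaching 150–300 μm (~4×10^4 cells). One spheroid per ECM-coated well in serum-free medium, t=0 set at 1 h after plating. Photographed, cultured 48 h at 37 °C, fixed, Diff-Quik stained, migration diameter measured by micrometer minus initial diameter. Reported as percent increase in surface area.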

PC-3M [3] = experiment: Antimetastatic activity in human PC3M cells expressing calcitonin assessed as decreased cell migration by spheroid disaggregation assay; type: functional, cell-based; in short: as §1
PC-3M [4] = experiment: Antimetastatic activity in human PC3M cells expressing calcitonin assessed as inhibition calcitonin-induced reorganization of actin fibers at 50 nM by Matrigel barrier assay; type: functional, cell-based
PC-3M [5] = experiment: Antimetastatic activity in human PC3M cells expressing calcitonin assessed as inhibition of invasion at 100 nM by Matrigel barrier assay; type: functional, cell-based
In short: (§2)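 PC-3M-CT+ cells serum-starved 24 h, then 25×10³ cells seeded in the upper insert of Matrigel invasion chambers. Lower chamber held 90% basal RPMI plus 10% conditioned medium from cells expressing active Gαs. After 24 h, non-invaders were removed and the insert underside stained with Diff Quick. Cells counted in ≥6 fields at 100×, corrected for growth rate. Triplicate, repeated twice, mean ± SEM.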

[6] = Cytotoxicity against human PC3M cells; type: functional, PC-3M
PC-3M [7] = experiment: Antimetastatic activity in human PC3M cells expressing calcitonin assessed as inhibition calcitonin-induced invasion at 100 nM by Matrigel barrier assay; type: functional, cell-based; in short: as §2
[8] = biological target: T1, Hypoxia inducible factors; HIF-1-alpha, HIF-2-alpha; experiment: Inhibition of hypoxia-induced HIF1 activation in human T47D cells by cell based reporter gene assay
In short: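 T47D cells transfected with an HIF-1 luciferase reporter, treated with compound and exposed to hypoxia (5% CO₂/1% O₂/94% N₂) versus normoxia (5% CO₂/95% air). Luciferase activity measured.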

[9] = biological target: T1, Hypoxia inducible factors; HIF-1-alpha, HIF-2-alpha; experiment: Inhibition of 1,10-phenanthroline-induced HIF1 activation in human T47D cells by cell based reporter gene assay
In short: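 T47D cells transfected with an HIF-1 luciferase reporter, treated with compound and stimulated with 10 μM 1,10-phenanthroline as a hypoxia mimetic. Luciferase activity measured.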

[10] = Antimetastatic activity in human PC3M cells expressing calcitonin assessed as decreased cell disaggregation at 500 nM by spheroid disaggregation assay relative to control; type: functional, PC-3M
In short: (§3)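 Single PC-3M-CT+ spheroids (150–300 μm, ~4×10⁴ cells, grown 2 days on a rocking shaker in serum-free RPMI) placed on ECM-coated wells in serum-free medium. t = 0 set 1 h after plating. Cultured 48 h at 37 °C, then fixed and Diff-Quik stained. Migration diameter measured by micrometer minus initial spheroid diameter. Reported as average percent increase in surface area.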

[11] = Antimetastatic activity in human PC3M cells expressing calcitonin assessed as decreased cell migration at 500 nM by spheroid disintegration assay relative to control; type: functional, PC-3M; in short: as §3
PC-3M [12] = experiment: Antimetastatic activity in human PC3M cells expressing calcitonin assessed as shrinkage of actin fibers at 50 nM by Matrigel barrier assay; type: functional, cell-based

Structure (SMILES) | inhibition [1] | Activity (T47D) | Activity (PC-3M [2]) | Activity (PC-3M [3]) | Activity (PC-3M [4]) | Activity (PC-3M [5]) | Activity [6] | Activity (PC-3M [7]) | IC50 [8] | IC50 [9] | Fold change [10] | Fold change [11] | Activity (PC-3M [12])
C/C1=C/C(=O)O[C@@H]2C[C@@H](CC[C@H](C)/C=C\C=C\CC1)O[C@@](OC(=O)NCCCl)([C@@H]1CSC(=O)N1)C2 | < 50% | <20% | inactive | inactive |  |  |  |  |  |  |  |  | 
C/C1=C/C(=O)O[C@@H]2C[C@@H](CC[C@H](C)/C=C\C=C\CC1)O[C@@](O)([C@@H]1CSC(=O)N1)C2 [LATRUNCULIN A] |  | <20% |  |  | Active | Active | 500 nM | Active | 6.7 µM | 25 µM | 3 | 3 | Active
C/C1=C/C(=O)O[C@@H]2C[C@@H](CC[C@H](C)/C=C\C=C\CC1)O[C@@](OC(=O)NCc1ccccc1)([C@@H]1CSC(=O)N1)C2 |  | <20% | Dose-dependent effect | Dose-dependent effect |  |  |  |  | 29 µM |  |  |  | 

Further lines, with some results ahead:

inhibition [1] | Structure (SMILES) | Activity (T47D) | Activity (PC-3M [2]) | Activity (PC-3M [3]) | Activity (PC-3M [4]) | Activity (PC-3M [5]) | Activity [6] | Activity (PC-3M [7]) | IC50 [8] | IC50 [9] | Fold change [10] | Fold change [11] | Activity (PC-3M [12])
< 50% | C/C1=C/C(=O)O[C@@H]2C[C@@H](CC[C@H](C)/C=C\C=C\CC1)O[C@@](OC(=O)NCCCCl)([C@@H]1CSC(=O)N1)C2 | <20% | Dose-dependent effect | Dose-dependent effect |  |  |  |  |  |  |  |  | 
< 50% | C/C1=C/C(=O)O[C@@H]2C[C@@H](CC[C@H](C)/C=C\C=C\CC1)O[C@@](OC(=O)NCCBr)([C@@H]1CSC(=O)N1)C2 | <20% | inactive | inactive |  |  |  |  |  |  |  |  | 
< 50% | C/C1=C/C(=O)O[C@@H]2C[C@@H](CC[C@H](C)/C=C\C=C\CC1)O[C@@](OC(=O)Nc1ccccc1)([C@@H]1CSC(=O)N1)C2 | <20% | Dose-dependent effect | Dose-dependent effect |  |  |  |  |  |  |  |  | 
